Compound activity deposited in PubChem by several laboratories.
CSN inh – inhibitors of CSN-mediated cullin deneddylation, primary screen, biochemical, fluorescence polarization, uHTS; actives 0.38% (n = 360,000); Purified CSN, SCF-Nedd8-OG deneddylation; COP9 signalosome complex subunit 5 (Homo sapiens), Q92905; inhibition, % at 12.5 µM;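 active means pattern-corrected inhibition above about 35%, with an unprinted fluorescence ratio check between 0.5 and 1.5, limit read from the data, passing the limit was not always enough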;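 further: 0% = enzyme with substrate and 100% = substrate without enzyme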
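Assay system: HEK293T-derived human Csn5 enzyme; quantity: 0.24 nM enzyme; medium: Tris/NaCl/DTT buffer, pH 7.5; also added: substrate SCFSkp2-Nedd8OG, 10 nM; doses: 12.5 µM compound; schedule: 90 min reaction at room temperature; signal: FP; read-out: % inhibition of substrate cleavage by Csn5; benchmarks: substrate-only high control, full reaction low control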
Neddylation inh – inhibitors of cullin neddylation, primary screen, biochemical, TR-FRET, uHTS, NAE and Ubc12; actives 0.58% (n = 360,000); NEDD8-conjugating enzyme Ubc12 (Homo sapiens) + NEDD8-activating enzyme E1 regulatory …; inhibition, % at 25 µM; AID 651699, 2012; in the data active means inhibition above about 36%
TbMetRS inhib – T. brucei MetRS inhibitors, primary screen, biochemical, luminescence. methionyl-tRNA synthetase (Trypanosoma brucei brucei). inhibition, % at 11.9 µM. AID 624268, 2012. actives 0.4% (n = 360,000). purified T. brucei MetRS, ATP depletion, Kinase-Glo luminescence;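 active means inhibition above a per-plate cutoff of the control wells' mean inhibition plus 3 SD, cut at about 5.5% in these data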;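 further: 0% = DMSO wells median and 100% = median of wells with control inhibitor compound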
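Measured by: Kinase-Glo luciferase luminescence reporting remaining unconsumed ATP. Material: purified T. brucei MetRS enzyme. Doses: 11.9 µM compound single dose, 0.9% DMSO. Medium: HEPES buffer containing pyrophosphatase, BSA, spermine, DTT. Times: 15 min preincubation, 2 h reaction, all 25 °C. Reagent: methionine, ATP and bulk E. coli tRNA.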
PREPL inhibitor – PREPL enzyme inhibitors, primary screen, biochemical, fluorescence polarization; Prolyl endopeptidase-like (Homo sapiens), Q4J6C6; recombinant PREPL, fluorescence polarization activity-based probe; inhibition, % at 5.96 µM; actives 0.68% (n = 320,000); AID 2751, 2010; in the data active means inhibition above about 43%;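 further: 0% = enzyme with DMSO and 100% = wells lacking enzyme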
Rpn11 block – Rpn11 (PSMD14) deubiquitinase inhibitors, primary screen, biochemical, fluorescence polarization, uHTS; 26S proteasome non-ATPase regulatory subunit 14 (Homo sapiens), O00487; actives 0.59% (n = 360,000); inhibition, % at 20 µM; human 26S proteasome, Ub4-pepOG fluorescence polarization; 20S core pre-blocked with epoxomicin;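 active means inhibition at 20 µM, scaled to each plate's controls, above about 33%, limit read from the data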
Target sequence (O00487 whole entry, looked up): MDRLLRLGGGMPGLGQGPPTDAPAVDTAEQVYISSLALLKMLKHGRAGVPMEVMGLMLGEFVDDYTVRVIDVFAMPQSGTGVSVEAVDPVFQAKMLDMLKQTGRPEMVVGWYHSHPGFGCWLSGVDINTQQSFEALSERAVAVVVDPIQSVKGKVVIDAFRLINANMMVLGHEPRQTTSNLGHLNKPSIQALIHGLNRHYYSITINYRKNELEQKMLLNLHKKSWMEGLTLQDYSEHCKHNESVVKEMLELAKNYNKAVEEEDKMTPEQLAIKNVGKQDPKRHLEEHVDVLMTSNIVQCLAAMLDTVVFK
HNF4A DNA FP – change in binding of human HNF4A to DNA, primary screen, biochemical, fluorescence polarization, FITC-DNA | actives 0.3% (n = 360,000) | Hepatocyte nuclear factor 4-alpha (Homo sapiens), P41235 | activity change, % at 10 µM | 1 h | AID 1224865, 2016; in the data active means activity change above about 30%, passing the limit was not always enough
The depositor's hits bear a star; x = not tested or not shown. Compounds with a hit are over-represented: about 2.4% of the library has one in this group of screens.

SMILES	CSN inh	Neddylation inh	TbMetRS inhib	PREPL inhibitor	Rpn11 block	HNF4A DNA FP
COc1ccccc1OCc1ccc(C(=O)Nc2cc(OC)c(OC)c(OC)c2)o1	-0.7	1.6	-0.5	x	7.0	-2.4
CC(C)(C)n1nnnc1C(C1CC1)N1CCN(C/C=C/c2ccccc2)CC1 (centres undefined)	51.2*	1.7	0.4	x	7.3	1.9
Nc1c(C(=O)Nc2ccc(S(=O)(=O)N3CCCC3)cc2)sc2nc3ccc(OC(F)(F)F)cc3cc12	15.0	-3.2	-0.2	0.8	x	42.6*
CN(Cc1cnn(-c2ccccc2)c1)C(=O)c1ccc(S(=O)(=O)NCc2ccco2)cc1	45.0*	8.9	-0.2	x	6.1	4.4
NS(=O)(=O)c1ccc(N/C=C\C(=O)c2ccc(F)cc2)cc1	-1.0	0.7	-0.9	-1.2	-5.9	1.3
Nc1c(C(=O)Nc2ccc(S(=O)(=O)N3CCCC3)cc2)sc2nc3cc4c(cc3cc12)CCC4	7.5	-70.7	0.5	2.0	20.0	4.7
CCOC(=O)c1cc(-c2ccccc2)nc2ccc(C)cc12	2.3	40.5*	-0.3	24.2	-5.3	1.6
CCCNC(=O)CN1CCN(c2cc3ccccc3c(Cl)n2)CC1	100.3*	-14.6	0.9	11.3	-0.6	-4.9
O=[N+]([O-])c1cccc(-c2ccc(/C=N/Nc3nc(N4CCCCC4)nc(N4CCCCC4)n3)o2)c1	-2.9	-10.4	0.7	0.3	6.6	0.9
CCCCC[C@@H](C)N1C[C@H](COCc2ccccc2)Oc2cc(N3CCC[C@H]3CO)ccc2S1(=O)=O	-1.5	-36.2	-0.2	x	x	0.5
Cc1sc2nc(CSCC(=O)N(CCC#N)c3ccccc3)[nH]c(=O)c2c1C	7.7	10.4	-0.4	18.6	41.7*	19.3
Cc1cc(C(=O)OCC(=O)N(C)c2ccccc2)c(C)o1	-0.8	-7.9	-0.2	8.3	0.8	0.9
Cc1ccc(C(=O)CSc2nnc(CNc3nc(-c4ccccc4)cs3)n2C)cc1	-4.9	-10.7	-1.1	-0.7	5.6	114.5*
Cc1ccc(C2CC(=O)N3CN(c4ccc(Br)cc4)CSC3=C2C#N)o1 (centres undefined)	35.3*	-17.9	0.1	20.5	45.3*	-10.7
COC(=O)c1cn(Cc2cc(OC)ccc2OC)cc(F)c1=O	4.5	1.8	-0.3	7.2	-7.2	-0.6
CCOC(=O)c1ccccc1NC(=O)COC(=O)CCC1CCCC1	2.3	0.0	-0.1	7.7	-1.0	0.9
O=C(COC(=O)c1ccc(S(=O)(=O)NCc2ccco2)cc1)Nc1ccccc1	36.9*	3.4	-0.3	x	4.6	1.9
CC(=O)OC[C@]12CC[C@H]3[C@@](C)(CC[C@H]4C(C)(C)CCC[C@]34C)[C@@H]1C[C@H](C1=CC(=O)O[C@H]1OC(C)=O)O2	x	x	x	9.8	x	x
CCCC(NC(=O)CCc1c(C)c2cc3c(C)c(C)oc3cc2oc1=O)C(=O)NC(Cc1ccc(Cl)cc1)C(=O)O (centres undefined)	37.1*	x	-0.1	x	-3.2	4.9
CC(C)(C)N1C(=O)c2ccccc2NC(=O)C1C(=O)NCCc1ccccc1F (centres undefined)	-2.5	1.1	-0.6	x	x	-2.2
O=C(Cc1ccc(Cl)cc1)N1CCC2(CC1)NCCc1[nH]cnc12	-3.8	2.5	0.0	-0.5	-1.8	2.5
O=C(COc1ccc(/C=N/NC(=O)c2ccccc2O)cc1)Nc1ccc([N+](=O)[O-])cc1	42.8*	-4.4	0.0	-1.2	12.7	-4.1
CCOC(=O)c1ccc(NC(=O)COc2ccccc2CNC2CCCC2)cc1	-1.0	8.6	-0.5	1.1	-0.6	4.4
Cc1ccc(O)c(CP(=O)(c2ccccc2)c2ccccc2)c1	-0.1	1.9	-0.5	2.2	-2.7	4.3
COC(=O)CCC(=O)OC1(C)C(=O)C2=CN(CCCCO)C(c3ccc(OC)cc3)=CC2=C(Br)C1=O (centres undefined)	x	x	x	55.3*	x	x
c1ccc(CC[C@@H]2CC[C@@H](CCc3ccccc3)N2)cc1	42.9*	-7.7	-0.2	-10.3	1.3	7.1
